Six compounds from ChEMBL document CHEMBL1126771, “Application of a conformationally restricted Phe-Leu dipeptide mimetic to the design of a combined inhibitor of angiotensin I-converting enzyme and neutral endopeptidase 24.11” (J Med Chem, 1993) can be followed below.

In test [1] the target is T1, Neprilysin (Rattus norvegicus, UniProt P07861).
T1 sequence (P07861 whole entry): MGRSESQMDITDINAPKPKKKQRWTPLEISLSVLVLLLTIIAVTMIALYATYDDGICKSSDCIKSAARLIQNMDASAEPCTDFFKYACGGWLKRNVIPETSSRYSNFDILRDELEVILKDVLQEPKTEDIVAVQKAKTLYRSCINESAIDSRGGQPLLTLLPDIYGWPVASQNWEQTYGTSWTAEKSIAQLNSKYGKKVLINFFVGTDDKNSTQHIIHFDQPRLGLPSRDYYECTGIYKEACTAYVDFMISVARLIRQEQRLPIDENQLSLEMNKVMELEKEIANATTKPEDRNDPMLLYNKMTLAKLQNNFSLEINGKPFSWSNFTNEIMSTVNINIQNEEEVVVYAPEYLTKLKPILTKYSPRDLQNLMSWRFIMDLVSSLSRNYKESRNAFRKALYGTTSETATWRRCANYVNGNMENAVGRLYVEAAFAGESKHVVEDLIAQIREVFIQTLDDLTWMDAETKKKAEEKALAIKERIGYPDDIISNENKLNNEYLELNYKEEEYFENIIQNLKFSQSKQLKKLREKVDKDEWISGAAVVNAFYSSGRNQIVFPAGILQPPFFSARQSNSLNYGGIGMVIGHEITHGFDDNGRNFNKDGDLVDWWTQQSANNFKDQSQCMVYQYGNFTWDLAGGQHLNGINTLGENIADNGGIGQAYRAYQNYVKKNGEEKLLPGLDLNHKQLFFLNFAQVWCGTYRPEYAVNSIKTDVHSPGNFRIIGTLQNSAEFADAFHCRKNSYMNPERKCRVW
In words: Binding affinity of compound against rat kidney neutral endopeptidase (NEP) was determined. A digest of the protocol: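 Rat kidney NEP. Fluorogenic assay using dansyl-D-Ala-Gly-(p-nitro)Phe-Gly-OH as substrate. Inhibitor solutions assayed for thiol content with Ellman's reagent immediately prior to testing.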

Test [2] deals with T2, Angiotensin-converting enzyme (Oryctolagus cuniculus, UniProt P12822).
T2 sequence (P12822 whole entry): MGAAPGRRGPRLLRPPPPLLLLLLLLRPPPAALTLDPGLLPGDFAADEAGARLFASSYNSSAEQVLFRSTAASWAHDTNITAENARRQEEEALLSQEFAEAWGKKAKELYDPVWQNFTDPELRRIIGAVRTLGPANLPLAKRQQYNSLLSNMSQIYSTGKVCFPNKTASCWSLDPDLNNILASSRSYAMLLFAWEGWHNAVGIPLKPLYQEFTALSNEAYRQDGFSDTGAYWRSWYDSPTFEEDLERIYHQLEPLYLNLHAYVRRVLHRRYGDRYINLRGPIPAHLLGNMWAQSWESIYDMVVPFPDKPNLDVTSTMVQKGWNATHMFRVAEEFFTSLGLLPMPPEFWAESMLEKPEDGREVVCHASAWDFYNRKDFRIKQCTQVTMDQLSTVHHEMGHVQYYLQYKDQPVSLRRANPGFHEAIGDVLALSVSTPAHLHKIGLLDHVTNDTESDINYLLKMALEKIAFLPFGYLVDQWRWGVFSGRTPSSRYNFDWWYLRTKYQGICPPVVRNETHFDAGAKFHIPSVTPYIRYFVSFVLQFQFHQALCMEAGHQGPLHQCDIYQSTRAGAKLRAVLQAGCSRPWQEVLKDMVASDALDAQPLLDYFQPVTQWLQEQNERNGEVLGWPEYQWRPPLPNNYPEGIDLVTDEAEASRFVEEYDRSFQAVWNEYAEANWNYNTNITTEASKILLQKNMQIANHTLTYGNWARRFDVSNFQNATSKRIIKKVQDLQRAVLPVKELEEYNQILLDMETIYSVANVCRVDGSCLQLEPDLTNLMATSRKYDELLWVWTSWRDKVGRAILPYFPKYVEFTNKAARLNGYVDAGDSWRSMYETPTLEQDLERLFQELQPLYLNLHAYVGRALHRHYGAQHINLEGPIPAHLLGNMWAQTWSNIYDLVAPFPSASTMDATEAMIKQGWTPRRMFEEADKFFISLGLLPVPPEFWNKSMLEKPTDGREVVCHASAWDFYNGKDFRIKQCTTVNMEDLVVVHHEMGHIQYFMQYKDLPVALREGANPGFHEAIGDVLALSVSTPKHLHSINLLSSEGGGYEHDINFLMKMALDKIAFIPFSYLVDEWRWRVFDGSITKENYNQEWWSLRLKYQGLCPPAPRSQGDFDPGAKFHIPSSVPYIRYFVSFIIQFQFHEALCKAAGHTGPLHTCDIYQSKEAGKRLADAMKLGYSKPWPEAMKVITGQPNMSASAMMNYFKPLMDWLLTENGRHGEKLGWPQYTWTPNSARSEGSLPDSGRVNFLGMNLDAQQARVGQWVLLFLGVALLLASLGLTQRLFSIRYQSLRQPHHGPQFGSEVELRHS
In words: Binding affinity of compound against rabbit lung angiotensin I-converting enzyme (ACE) was determined. A digest of the protocol: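 Rabbit lung ACE. Spectrophotometric assay with recrystallized (furylacryloyl)phenylalanyl-glycylglycine as substrate; colored contaminants removed beforehand. Thiol content of inhibitor solutions checked with Ellman's reagent just before testing.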

Each structure is given as a SMILES string. Bounds are passed on as bounds.

The Ki is a measure of affinity in units of concentration, obtained from inhibition or displacement. A high value points to lower affinity. For the compound `O=C(CS)N[C@@H]1Cc2ccccc2C2CCC[C@H](C(=O)O)N2C1=O` (some centres not stated), the inhibition constant Ki in test [1] worked out at 5 nM; in test [2], 2 nM.

For the compound `O=C(NC1Cc2ccccc2C2CCC[C@H](C(=O)O)N2C1=O)C(S)Cc1ccccc1` (stereo in doubt), the Ki in test [1] was found to be 0.08 nM; in test [2], 0.11 nM.

Turning to `O=C(O)[C@H]1CCCC2c3ccccc3C[C@@H](CS)C(=O)N21` (stereo in doubt; 4), the inhibition constant Ki is 45 nM in test [1] and > 7 nM in test [2].

`O=C(O)[C@H](CCc1ccccc1)N[C@@H]1Cc2ccccc2C2CCC[C@H](C(=O)O)N2C1=O` (some centres not stated): the Ki was > 10000 nM in test [1] and 0.004 nM in test [2].

Turning to `O=C(NC1Cc2ccccc2C2CCC[C@H](C(=O)O)N2C1=O)C(S)Cc1ccccc1` (stereo in doubt; 11b), the Ki stood at 0.07 nM in test [1] and 4.5 nM in test [2].

`O=C(O)[C@H]1CCCC2c3ccccc3C[C@@H](CS)C(=O)N21` (stereo in doubt; 3): the Ki was > 300 nM in test [1] and 2 nM in test [2].
